This is an account of results in ChEMBL document CHEMBL1144304, “Benzimidazole derivatives as novel nonpeptide luteinizing hormone-releasing hormone (LHRH) antagonists. Part 1: Benzimidazole-5-sulfonamides” (Bioorg Med Chem Lett, 2005).

Structures are written as SMILES. pIC50: −log10 of the molar value.

In the first assay the target is T1, Gonadotropin-releasing hormone receptor (Rattus norvegicus, UniProt P30969).
T1 sequence (P30969 whole entry): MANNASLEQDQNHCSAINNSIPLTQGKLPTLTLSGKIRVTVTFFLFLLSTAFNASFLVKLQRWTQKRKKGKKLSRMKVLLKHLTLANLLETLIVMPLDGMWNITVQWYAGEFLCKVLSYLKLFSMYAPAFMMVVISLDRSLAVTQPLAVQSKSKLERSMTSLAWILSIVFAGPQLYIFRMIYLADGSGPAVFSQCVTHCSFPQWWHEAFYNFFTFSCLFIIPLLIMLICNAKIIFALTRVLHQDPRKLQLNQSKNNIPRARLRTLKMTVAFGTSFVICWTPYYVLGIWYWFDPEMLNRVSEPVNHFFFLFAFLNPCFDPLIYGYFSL
The experiment in a line: Inhibitory concentration towards rat leutinizing releasing hormone receptor. In short, it runs like this: (§1)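 CHO cells transfected with human or rat LHRH receptor cDNA, loaded with Fluo-3 AM and preincubated 20 min at 25 °C with varying compound concentrations. Stimulated with LHRH (10 nM for human-receptor cells, 1 nM for rat-receptor cells). Intracellular calcium fluorescence read; inhibition from integral ratio (actual/initial fluorescence). IC50 is the mean of at least two experiments, each in triplicate.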
`CCSc1nc2cc(S(=O)(=O)NCc3ccc(OC)cc3)ccc2n1Cc1ccccc1` gave a pIC50 of 6.03.

Regarding `CCSc1nc2cc(S(=O)(=O)NCCN3CCOCC3)ccc2n1Cc1ccccc1`, the negative logarithm of the IC50 (pIC50) was less than 5.00.

Regarding `CCSc1nc2cc(S(=O)(=O)NCc3ccc(F)cc3)ccc2n1CCc1ccccc1`, the pIC50 was less than 5.00.

For the compound `CSc1nc2cc(S(=O)(=O)NCc3ccc(F)cc3)ccc2n1Cc1ccccc1`, the pIC50 is 6.68.

Turning to `O=S(=O)(NCc1ccc(F)cc1)c1ccc2c(c1)nc(SCc1ccccn1)n2Cc1ccccc1`, the pIC50 is 6.02.

Take `CCOc1nc2cc(S(=O)(=O)NCc3ccc(F)cc3)ccc2n1Cc1cccc(Cl)c1`: the pIC50 was 5.72.

Take `CCSc1nc2cc(S(=O)(=O)NCc3ccc([N+](=O)[O-])cc3)ccc2n1Cc1ccccc1`: the pIC50 was 5.92.

As for `O=S(=O)(NCc1ccc(F)cc1)c1ccc2c(c1)nc(SCCO)n2Cc1ccccc1`, the pIC50 was 6.22.

`O=S(=O)(NCc1ccc(F)cc1)c1ccc2c(c1)nc(NCCN1CCOCC1)n2Cc1ccccc1` showed a pIC50 of less than 5.00.

With `CCSc1nc2cc(S(=O)(=O)NCc3ccc(F)cc3)ccc2n1Cc1ccccc1`, the pIC50 was 6.70.

Turning to `O=S(=O)(NCc1ccc(F)cc1)c1ccc2c(c1)nc(SCc1ccncc1)n2Cc1ccccc1`, the pIC50 was 6.62.

For the compound `CCOc1nc2cc(S(=O)(=O)NCc3ccc(F)cc3)ccc2n1Cc1ccsc1`, the pIC50 is 5.70.

`CCOc1nc2cc(S(=O)(=O)NCc3ccc(F)cc3)ccc2n1CCN1CCOCC1` gave a pIC50 of 5.14.

Consider `O=S(=O)(NCc1ccc(F)cc1)c1ccc2c(c1)nc(SCCNCc1ccccc1)n2Cc1ccccc1`, for which the pIC50 was 6.28.

On to `CCSc1nc2cc(S(=O)(=O)NCc3ccc(Cl)cc3)ccc2n1Cc1ccccc1`, for which the pIC50 was 6.48.

`O=S(=O)(NCc1ccc(F)cc1)c1ccc2c(c1)nc(SCCc1cccnc1)n2Cc1ccccc1` gave a pIC50 of 6.85.

Consider `O=S(=O)(NCc1ccc(F)cc1)c1ccc2c(c1)nc(OCCN1CCOCC1)n2Cc1ccccc1`, for which the pIC50 is 5.49.

In turn, `O=S(=O)(NCc1ccc(F)cc1)c1ccc2c(c1)nc(SCCc1ccccn1)n2Cc1ccccc1` showed a pIC50 of 6.55.

Compound `CCOC(=O)CSc1nc2cc(S(=O)(=O)NCc3ccc(F)cc3)ccc2n1Cc1ccccc1` showed a pIC50 of 6.09.

In the case of `CCOc1nc2cc(S(=O)(=O)NCc3ccc(F)cc3)ccc2n1Cc1ccccc1`, the pIC50 was 6.33.

Consider `CCSc1nc2cc(S(=O)(=O)NCc3cccc(OC)c3)ccc2n1Cc1ccccc1`, for which the pIC50 is 5.40.

In turn, `O=S(=O)(NCc1ccc(F)cc1)c1ccc2c(c1)nc(SCCN1CCOCC1)n2Cc1ccccc1` had a pIC50 of 6.77.

Another assay deals with T2, Gonadotropin-releasing hormone receptor (Homo sapiens, UniProt P30968).
T2 sequence (P30968 whole entry): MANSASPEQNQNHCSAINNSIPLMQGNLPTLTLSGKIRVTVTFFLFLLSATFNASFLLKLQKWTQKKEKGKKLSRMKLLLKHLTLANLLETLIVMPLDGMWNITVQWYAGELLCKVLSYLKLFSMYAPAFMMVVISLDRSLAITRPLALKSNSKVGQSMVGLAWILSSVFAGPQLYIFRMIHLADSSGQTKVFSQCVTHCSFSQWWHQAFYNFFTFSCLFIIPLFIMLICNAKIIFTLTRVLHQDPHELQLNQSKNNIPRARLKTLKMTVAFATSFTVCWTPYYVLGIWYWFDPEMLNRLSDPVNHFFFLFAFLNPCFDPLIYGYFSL
Briefly: Inhibitory concentration towards human leutinizing releasing hormone receptor. In short, it runs like this: as §1
`CCSc1nc2cc(S(=O)(=O)NCc3ccc(OC)cc3)ccc2n1Cc1ccccc1` gave a pIC50 of 5.96.

`CCSc1nc2cc(S(=O)(=O)NCCN3CCOCC3)ccc2n1Cc1ccccc1` had a pIC50 of less than 5.00.

As for `CCSc1nc2cc(S(=O)(=O)NCc3ccc(F)cc3)ccc2n1CCc1ccccc1`, the negative-log IC50 (pIC50) is less than 5.00.

In turn, `CSc1nc2cc(S(=O)(=O)NCc3ccc(F)cc3)ccc2n1Cc1ccccc1` showed a pIC50 of 6.66.

In turn, `O=S(=O)(NCc1ccc(F)cc1)c1ccc2c(c1)nc(SCc1ccccn1)n2Cc1ccccc1` had a pIC50 of 6.09.

Regarding `CCOc1nc2cc(S(=O)(=O)NCc3ccc(F)cc3)ccc2n1Cc1cccc(Cl)c1`, the pIC50 is 6.06.

Take `CCSc1nc2cc(S(=O)(=O)NCc3ccc([N+](=O)[O-])cc3)ccc2n1Cc1ccccc1`: the pIC50 was 5.96.

In the case of `O=S(=O)(NCc1ccc(F)cc1)c1ccc2c(c1)nc(SCCO)n2Cc1ccccc1`, the pIC50 was 6.57.

In turn, `O=S(=O)(NCc1ccc(F)cc1)c1ccc2c(c1)nc(NCCN1CCOCC1)n2Cc1ccccc1` showed a pIC50 of less than 5.00.

The compound `CCSc1nc2cc(S(=O)(=O)NCc3ccc(F)cc3)ccc2n1Cc1ccccc1` showed a pIC50 of 6.60.

As for `O=S(=O)(NCc1ccc(F)cc1)c1ccc2c(c1)nc(SCc1ccncc1)n2Cc1ccccc1`, the pIC50 is 6.49.

For the compound `CCOc1nc2cc(S(=O)(=O)NCc3ccc(F)cc3)ccc2n1Cc1ccsc1`, the pIC50 was 5.85.

On to `CCOc1nc2cc(S(=O)(=O)NCc3ccc(F)cc3)ccc2n1CCN1CCOCC1`, for which the pIC50 is 5.68.

As for `O=S(=O)(NCc1ccc(F)cc1)c1ccc2c(c1)nc(SCCNCc1ccccc1)n2Cc1ccccc1`, the pIC50 is 6.17.

As to `CCSc1nc2cc(S(=O)(=O)NCc3ccc(Cl)cc3)ccc2n1Cc1ccccc1`, the pIC50 was 6.55.

For the compound `O=S(=O)(NCc1ccc(F)cc1)c1ccc2c(c1)nc(SCCc1cccnc1)n2Cc1ccccc1`, the pIC50 was 6.92.

Compound `O=S(=O)(NCc1ccc(F)cc1)c1ccc2c(c1)nc(OCCN1CCOCC1)n2Cc1ccccc1` showed a pIC50 of 5.24.

In turn, `O=S(=O)(NCc1ccc(F)cc1)c1ccc2c(c1)nc(SCCc1ccccn1)n2Cc1ccccc1` showed a pIC50 of 6.64.

Turning to `CCOC(=O)CSc1nc2cc(S(=O)(=O)NCc3ccc(F)cc3)ccc2n1Cc1ccccc1`, the pIC50 is 6.31.

`CCOc1nc2cc(S(=O)(=O)NCc3ccc(F)cc3)ccc2n1Cc1ccccc1` had a pIC50 of 6.52.

On to `CCSc1nc2cc(S(=O)(=O)NCc3cccc(OC)c3)ccc2n1Cc1ccccc1`, for which the pIC50 was 5.32.

The compound `O=S(=O)(NCc1ccc(F)cc1)c1ccc2c(c1)nc(SCCN1CCOCC1)n2Cc1ccccc1` showed a pIC50 of 6.80.
